Hits are enriched below; roughly 8.2% of the tested compounds scored in any of these assays.
M1 antag – M1 muscarinic receptor (rat) antagonism | B-score at 10 µM | P08482 | AID 628 | CHO-M1 cells, Fluo-4 calcium, ACh EC80 antagonist mode; hits give low values | actives 3.4% (n = 64,000);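 active means calcium fluorescence response, raw or row-and-column corrected B-score, differing from the plate sample mean either way at a set confidence level, mostly lower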
SF1 activator – SF-1 (human) activation; CHO-K1 Gal4-SF-1 LBD luciferase reporter; % increase over DMSO SF-1-specific signal; activation, % at 10 µM; AID 522; Q13285; actives 1.9% (n = 65,000);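 active means activation above the mean activation of all tested compounds plus 3 SD, cut at about 50% in these data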
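Assay system: CHO-K1 cells co-transfected with Gal4 DBD–human SF-1 LBD, 5xGal4 luciferase reporter; doses: 10 µM only; incubation: 20 h compound exposure at 37 °C after 1 h cell settling; signal: luciferase light emission; evaluation: percent activation versus DMSO; repeats: one test per compound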
HePTP inh – inhibitors of human HePTP phosphatase; P35236; recombinant HePTP phosphatase activity, OD absorbance; inhibition, % at 20 µM; actives 0.64% (n = 110,000); in the data active means inhibition above about 50%;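 further: plate controls were vehicle for no effect and reference inhibitor for full effect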
M1 agonist – activates the M1 muscarinic receptor; CHO-M1 cells, Fluo-4 calcium fluorescence, agonist mode; hits give high values; AID 626; B-score at 10 µM; actives 3% (n = 64,000);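 active means fluorescence rise, raw or as B-score row- and column-corrected plate score, outside the 99.7% band of its plate's samples, either direction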
D1 mod – allosterically modulates the human D1 dopamine receptor; P21728; actives 5.9% (n = 58,000); B-score at 10 µM; AID 641; HEK293 D1, CRE-luciferase, dopamine EC30 potentiation; actives deviate in either direction;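 active means luminescence count or its row- and column-corrected plate score outside the 99.7% band of the plate's sample wells, on either side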
Target sequence (P21728 whole entry, looked up): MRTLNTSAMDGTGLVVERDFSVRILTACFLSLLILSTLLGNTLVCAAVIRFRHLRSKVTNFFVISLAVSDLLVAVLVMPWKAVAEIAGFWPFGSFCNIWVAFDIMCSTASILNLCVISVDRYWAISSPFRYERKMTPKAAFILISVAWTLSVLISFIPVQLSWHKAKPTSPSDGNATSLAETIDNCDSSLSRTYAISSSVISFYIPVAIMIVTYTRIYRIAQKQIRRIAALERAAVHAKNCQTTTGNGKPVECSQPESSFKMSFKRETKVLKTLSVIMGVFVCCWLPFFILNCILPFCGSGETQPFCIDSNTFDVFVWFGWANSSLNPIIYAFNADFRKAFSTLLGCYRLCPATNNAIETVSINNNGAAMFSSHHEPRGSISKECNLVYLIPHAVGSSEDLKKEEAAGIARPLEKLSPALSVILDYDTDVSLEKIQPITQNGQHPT
RORA act – activators of human nuclear receptor RORA. P35398. CHO-K1 Gal4-RORA LBD luciferase reporter, luminescence; percent increase over mock-subtracted basal signal. activation, % at 10 µM. actives 1.5% (n = 65,000). AID 560;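 active means activation above the mean of all tested compounds plus 3 SD, cut at about 49% in these data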;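 further: 0% = DMSO-treated RORA cells and 100% = added signal equal to DMSO minus mock-transfected cells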
D1 mod confirm – D1 receptor (human) allosteric modulation, confirmed; shares compounds with D1 mod; HEK293 D1 CRE-luciferase, dopamine EC30 potentiation; hits give high values; luminescence at 10 µM; actives 88% (n = 2,200);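 active means luminescence in either of two replicates above the same-plate mean plus 3 SD of the low-dose dopamine control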
D1 no dopamine – secondary test of D1 modulators: activity without dopamine. shares compounds with D1 mod. HEK293 D1 CRE-luciferase, luminescence, no dopamine; hits give high values. luminescence at 10 µM. actives 0.8% (n = 1,900). AID 646; in the data active means luminescence above about 3900
Isoprot counter – alters isoproterenol CRE-luciferase response in HEK293 cells. shares compounds with D1 mod. HEK293 D1 CRE-luciferase, isoproterenol EC30 counter-screen. calls only at 10 µM. actives 63% (n = 2,200);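 active means luminescence in either replicate above plate mean of wells with a partly effective reference agonist dose plus 3 SD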;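 further: isoproterenol raises cAMP through native beta-adrenoceptor Gs so signal bypasses D1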
Active calls of the source: *; i = inactive; x = not tested or not shown; + = active, no number.

SMILES	M1 antag	SF1 activator	HePTP inh	M1 agonist	D1 mod	RORA act	D1 mod confirm	D1 no dopamine	Isoprot counter
CSc1nnc2c3cc(C)ccc3n(Cc3ccccc3)c2n1	0.26	-17.8	5.4	0.464	8.94*	-6.8	14436*	1372	+
O=C(NC1CCCCC1)c1ccc(S(=O)(=O)N2CCCCC2)cc1	0.493	14.2	0.0	-1.37	1.11	-3.4	x	x	x
Cc1cccc(CSC2=NCCN2C(=O)c2ccco2)c1	-1.13	-10.5	3.1	0.0515	3.77*	-31.8	9944*	1728	i
COc1ccc(S(=O)(=O)N2CCc3ccccc32)cc1C(=O)OCc1c(C)noc1C	-0.0186	-6.3	2.6	0.72	x	-31.5	x	x	x
O=C(C1CC1)N1CCN(c2nc3ccccc3s2)CC1	-0.127	25.3	-1.7	-1.24	-0.634	36.3	x	x	x
CCc1nc(C)c(C#N)c2cc(OC)c(OC)cc12	0.593	-2.7	3.0	-0.0828	4.44*	7.3	11084*	1576	+
COc1ccc(Nc2oc(-c3cccs3)nc2C#N)cc1	0.381	41.3	-4.0	-0.431	8.11*	20.9	16196*	1612	+
FC(F)(F)c1cc(-c2ccccc2)nc(N2CCCCC2)n1	-0.0459	-6.5	6.4	-1.62	0.474	3.8	x	x	x
CCn1c2ccccc2c2nc3cc(S(=O)(=O)N4CCOCC4)ccc3nc21	-0.816	6.0	4.5	1.48	6.46*	-2.7	15708*	1656	+
Nc1nc(-c2ccco2)nc(N2CCCCC2)n1	-0.215	5.6	4.8	0.508	10.1*	1.8	14860*	x	+
COc1ccc(OC)c(C2C(C(=O)c3cccs3)=C(O)C(=O)N2CCN(C)C)c1 (stereo not drawn)	0.0457	-3.6	-0.9	0.521	-0.115	-17.2	x	x	x
CCOc1ccc(S(=O)(=O)N(CC(=O)N2CCc3ccccc32)Cc2ccco2)cc1	-0.385	-8.5	3.4	-0.481	x	-6.1	x	x	x
CC(C)C(=O)Nc1c2c(nc3ccccc13)N(C)CC2	-0.636	-11.4	8.1	1.22	0.46	-16.4	x	x	x
CC1(C)N=C(N)NC(Nc2ccccc2)=N1	x	x	-16.1	x	x	x	x	x	x
Cc1cccc(-n2ncc3c(NCc4cccs4)ncnc32)c1	0.0426	21.9	6.3	0.158	x	46.3	x	x	x
O=S(=O)(c1cccc(-c2nc3n(n2)Cc2ccccc2-3)c1)N1CCCC1	-0.35	32.8	3.8	0.192	4.87*	-5.9	7316*	1740	+
CCC(C(=O)NC1CCCC1)N(Cc1ccc2c(c1)OCO2)C(=O)c1snc(C(N)=O)c1N (stereo not drawn)	1.07	9.8	8.1	1.51	-0.874	-18.4	x	x	x
Cc1ccc(-c2cc(-c3ccc(F)cc3)nc(N)c2C#N)o1	x	-2.7	7.5	x	14.9*	-2.9	26016*	2012	+
COc1ccc2c(c1)C(=O)N(c1ccccc1OC)C(=O)C2(C)C	-0.0501	9.0	8.1	-0.165	6.89*	3.7	11528*	1476	i
CCOC(=O)C(=CNc1ccc(F)c(F)c1F)C(=O)OCC	x	x	-12.6	x	x	x	x	x	x
COc1ccc(CN2CCN(C(=O)c3cccs3)CC2)cc1Br	-1.81	-8.2	5.8	-0.548	6.37*	-0.6	12896*	x	+
Cc1c2c(nc3c(C(=O)NC4CC4)cnn13)CCCC2	0.609	9.3	-2.0	1.11	1.09	2.6	x	x	x
CCCOc1ccc(C(=O)Nc2ccc(N3CCN(C(C)=O)CC3)cc2)cc1	0.00631	10.8	-2.5	0.87	3*	17.5	6192	1528	i
NC(=O)C(=O)Nc1ccc(Oc2ccccc2)cc1	x	x	-14.5	x	x	x	x	x	x
O=C(C1CCC1)N1CCc2cc(S(=O)(=O)N3CCc4ccccc4C3)ccc21	-0.187	7.3	-0.5	-0.094	1.94	1.5	x	x	x
SMILES	M1 antag	SF1 activator	HePTP inh	M1 agonist	D1 mod	RORA act	D1 mod confirm	D1 no dopamine	Isoprot counter
N#Cc1c(NC(=O)CN2CCOCC2)oc(-c2ccccc2)c1-c1ccccc1	0.129	-5.3	-2.9	0.438	x	-3.4	x	x	x
O=c1[nH]c(=O)n(Cc2ccccc2)c2c1CCC2	-0.0368	-10.7	1.5	0.0202	0.425	-8.1	x	x	x
Cn1cccc1C1NC(=O)c2c(sc3c2CCC(C(C)(C)C)C3)N1 (stereo not drawn)	0.636	4.8	2.3	-3.1	2.97*	-7.8	7568*	1776	i
c1ccc2c(N3CCCC3)nc(-c3ccncc3)nc2c1	-0.794	0.5	8.1	4.39	9.17*	3.7	18800*	1668	+
COc1cc2c(cc1OC)CN(C(=O)COc1ccc(C)c(C)c1)CC2	-0.357	-20.2	17.4	-1.21	13.4*	23.1	21228*	1676	+
Cc1ccc(-c2[nH]nc3c2C(c2ccoc2)C(C#N)=C(N)O3)cc1C (stereo not drawn)	0.754	30.9	2.1	-0.274	10.7*	21.8	18284*	1340	+
NC(=O)COc1c(-c2ccccc2)oc2ccccc2c1=O	0.199	-9.8	2.5	-0.172	2.62*	-5.8	15448*	1588	+
COc1cc2c(cc1OC)-c1cc(NCc3ccccn3)nc(=O)n1CC2	-0.218	-6.0	7.0	-1.03	5.2*	-5.2	10588*	1816	+
COCCNC(=O)c1cc(-c2ccc(OC)c(OC)c2)on1	0.269	14.1	-3.0	0.95	15*	-5.6	15388*	1528	+
O=[N+]([O-])c1ccc(-c2nc3ccc(Br)cn3[n+]2[O-])cc1	x	x	-27.7	x	x	x	x	x	x
O=[N+]([O-])c1cc(Cl)ccc1N1CCN(S(=O)(=O)c2ccccc2)CC1	x	x	0.1	x	x	x	x	x	x
CCc1cc(=O)oc2cc(OC(C)=O)cc(OC(C)=O)c12	0.618	-4.1	8.4	0.591	-0.374	-3.1	x	x	x
COCCOC(=O)C(C#N)c1nc2ccccc2nc1N1CCN(Cc2ccccc2)CC1 (stereo not drawn)	-2.71	3.3	8.1	-0.329	-1.99	5.8	x	x	x
CCOC(=O)CCNC(=O)CCNC(=O)C(c1ccccc1)c1ccccc1	x	x	5.0	x	x	x	x	x	x
O=c1[nH]c(SCCOc2ccccc2)nc2ccccc12	0.00566	-10.4	5.3	0.056	5.28*	17.8	7564*	x	+
CCCN1Cc2cccc(C(=O)NC3CCCC3)c2C1=O	0.615	-17.1	11.5	-0.153	12.2*	-6.7	16648*	1612	+
COc1cc2c(cc1OC)CN(C(=O)c1cccs1)CC2	-0.907	3.2	11.0	-0.00227	5.12*	-10.3	8784*	1504	+
O=C(NCc1ccccc1)N(Cc1cc2cc3c(cc2[nH]c1=O)OCCO3)CC1CCCO1 (stereo not drawn)	-0.315	20.8	25.7	0.751	0.297	-21.5	x	x	x
CCC(C)NC(=O)c1cnn2c(C)c3c(nc12)CCCC3 (stereo not drawn)	-0.0854	-17.7	2.3	0.363	7.01*	-19.4	11440*	1904	+
